Results: ChEMBL document CHEMBL4513216, “Probing the Open Global Health Chemical Diversity Library for Multistage-Active Starting Points for Next-Generation Antimalarials” (ACS Infect Dis, 2020)

Test: Toxicity liver stage against HepG2, at 10uM
Format: cell-based
Design: test concentration 10 uM, cell line HepG2-A16-CD81EGFP
Details: human, HepG2-A16-CD81EGFP cells; read-out: INHIBITION
Method in brief: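 Uninfected HepG2-A16-CD81EGFP cells, 3 × 10^3 per well, 1536-well, plated on prespotted compound at 10 μM final, parasite-free screening media added to match infected plates; puromycin 10 μM positive, DMSO 0.5% negative; run in parallel with 48 h PbLuc assay at 37 °C, 5% CO2; viability by CellTiter-Glo luminescence, normalized to controls.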

SMILES	cytotoxicity at 10 µM [%]
CCn1c(=O)n(CC)c2cc(S(N)(=O)=O)ccc21	-7.72
N#Cc1cccc(CN2C[C@@H](F)[C@@H](OCc3nc4ccccc4[nH]3)C2)c1	6
CCc1nc2c(c(C)c(C)n2Cc2cccnc2)c(N)c1C	6.7
CCS(=O)(=O)c1cccc(C(=O)Nc2cccc3c2C(=O)N(C)C3=O)c1	-139
COC(CNC(=O)c1cn(C)nn1)c1ccc(C)s1 (configuration not stated)	-8.11
CN(C)C(=O)N1CCC2(C1)CN(c1cccnc1)C(=O)CN2C (configuration not stated)	6.96
CN(C)CCO[C@@H]1CC[C@H]2[C@H]1OCCN2C(=O)c1ccncc1	5
COc1cc(C2SCC(=O)Nc3ccsc32)cc(OC)c1OC (configuration not stated)	-1.88
O=C(O)c1cc(C2CC2)nc2c(Cl)cnn12	8.63
c1ccc(C2Cn3ccnc3CN2Cc2ncc[nH]2)cc1 (configuration not stated)	-2.8
CNC(=O)c1cn[nH]c1C1CCN(Cc2ccccc2OC)C1 (configuration not stated)	7.16
Cc1cc(N)nc(C2(C)CCCN2C(=O)Cc2ccc(F)cc2)n1 (configuration not stated)	-27.5
CCCNC(=O)C1(CC2CC(c3ccccc3OC)=NO2)CCOCC1 (configuration not stated)	21.8
CCC(=O)N1CCC(Cc2ccccc2-c2ccccc2F)(C(N)=O)C1 (configuration not stated)	-10.8
CC(=O)N1CCCC(c2ccc(Br)cn2)C1 (configuration not stated)	-24.1
Cc1cc(C)nc(Nc2cncc(C3CCCN(S(C)(=O)=O)C3)n2)n1 (configuration not stated)	-16.1
CCc1cccc2cc(CNCCCN3CCOCC3)c(=O)[nH]c12	-0.918
CCCn1ncc(CN2C[C@@H]3CCCN3C[C@@H]2Cc2ccccc2)c1C	-8.16
O=S(=O)(c1cccs1)N1CCCCC1c1ccn[nH]1 (configuration not stated)	-3
COc1cccc(CN2CCC(c3nnc(-c4cnc(C)cn4)o3)C2)c1 (configuration not stated)	-10.4
Cc1ccc(C(=O)CC(SC2CCCCC2)C(=O)O)cc1 (configuration not stated)	7.53
COCC(C)(C)NC(=O)CC(c1ccccc1)C(F)(F)F (configuration not stated)	-50.1
CCCc1nn(Cc2csc(C(C)C)n2)c(=O)o1	-47.7

SMILES	cytotoxicity at 10 µM [%]
Cc1cc(CN2CCCN(c3ccc(C#N)cc3)CC2)no1	2.07
c1nc2c(c(N3CCCC(Cn4cncn4)C3)n1)CCC2 (configuration not stated)	52.4
CC(=O)c1cccc(OCCCC(=O)N(C)C2CCN(C)CC2)c1	3.07
OCCN1CCN(CC2(O)CCCCC2)CC1	3.66
CN1CCC(CNC(=O)NCc2ccc(N(C)C)cc2)CC1	-1.42
CC(C)c1nc(CC(=O)Nc2cnccc2O)cs1	9.89
Cc1cccc(C(=O)NCCNS(=O)(=O)c2cccs2)c1C	-0.642
CCCC(C)C(=O)Nc1ccc(OC)nc1N1CCN(C(C)=O)CC1 (configuration not stated)	-5.46
COc1ccc(C(=O)NS(=O)(=O)c2cncc(Br)c2)c(OC)c1	-0.402
CC(OCC(F)(F)F)C(=O)N1CCOCC1 (configuration not stated)	-11.9
Cc1cnn(CC2CCCN2C(=O)Cc2c(C)noc2C)c1 (configuration not stated)	0.983
COc1ccc(-n2ccc(C(=O)N(C)C(C)C3(C)CC3)n2)cc1 (configuration not stated)	-2.41
C=C(C)CN1CCOC(Cn2cncn2)C1 (configuration not stated)	-52
CCCc1nc(Cn2c(=O)n(C)c3ccccc32)no1	-43
O=C1C(NCc2cccc(O)c2)CCN1Cc1ccccc1 (configuration not stated)	-0.539
CCC(CNC(=O)N1CCOCC2(CCOCC2)C1)c1ccccc1 (configuration not stated)	5.17
Clc1ccccc1C1CN(CCc2ccncc2)CCO1 (configuration not stated)	3.61
COCC(NC(=O)NCc1ccc(C)c(F)c1)c1ccco1 (configuration not stated)	4.96
NC(=O)C(CNC(=O)Cc1ccc(F)cc1)Cc1ccc(F)cc1 (configuration not stated)	3.02
Cc1nccc(NCc2cncc3c2CCN(CCN(C)C)C3)n1	-104
CN(C)C(=O)CO[C@H]1CO[C@@]2(CCN(Cc3ccoc3)C2)C1	-111
CCn1c(C)nnc1SCCn1cc(-c2nccs2)nn1	2.91
CC(C)CCN1CC2(CCN(C(=O)C3(C)CC3)CC2)OC1=O	1.84

SMILES	cytotoxicity at 10 µM [%]
Cc1cc(C(=O)N(Cc2c(C)nn(C)c2C)C(C)C)nc(C)n1	-9.85
OC[C@H]1CN(C2Cc3ccccc3C2)C[C@H]1CN1CCC(O)CC1	0.0255
CCc1ncc(C(=O)N(CC)CCOC)cn1	2.24
CCNC(=O)[C@@H]1C[C@H](NC(=O)c2cc(=O)[nH]c3ccc(C)cc23)CN1C	7.44
Cc1ccc(-n2cc(CN3CCN(C)[C@@H]4CS(=O)(=O)C[C@@H]43)cn2)cc1	-8.67
N#Cc1ccccc1CC1CCCS(=O)(=O)C1 (configuration not stated)	-3.11
CC(=O)N1CC2(CCN(c3nccc4ccccc34)CC2)CC1C(=O)O (configuration not stated)	4.65
Cc1cc(N[C@@H](CO)c2ccccc2)n2nc(C)c(C)c2n1	-0.054
CCc1c(O)nc(SC(C)CC)n(-c2ccccc2)c1=O (configuration not stated)	4.22
Cn1ncc2c(NCCn3cccc3)nc(C3CCCC3)nc21	3.07
COc1ncc(-c2cc(-c3ccn(C)c3)nc(N)c2C#N)cn1	0.471
C=C(C)COc1cccc(CNCCc2c[nH]cn2)c1	8.95
CC(C)c1cc(=O)[nH]c(-c2ccccc2CN2CCC(C)(C)C2)n1	-42
Cc1nc(C(C)NC(=O)c2cn(C/C=C/c3ccccc3)nn2)n[nH]1 (configuration not stated)	10.7
CCOCCN1CCN([C@@H]2c3ccccc3C3(CCNCC3)[C@H]2O)CC1	-0.777
Cc1cccc2cc(CN3CCC(N4CCCC4)CC3)c(=O)[nH]c12	-3.45
Cc1cc2c(=O)n(CCSc3ncn[nH]3)cnc2s1	8.87
Cc1cnccc1N1CCCN(Cc2ccc(-c3cc[nH]n3)o2)CC1	-5.13
Cc1ncc(S(C)(=O)=O)c(N(C)CCCc2cnn(C)c2)n1	-1.07
CN1CC2(CCNCC2)CC1C(=O)NCCCNc1cccnc1 (configuration not stated)	6.24
c1ccc(OCCCn2ccnc2-c2cn(C3CCNCC3)nn2)cc1	-18.1
COCCn1cnnc1CCNc1cc(C)nc2ccnn12	-1.42
O=C(NCc1cn2c(n1)SCC2)c1ccc(CN2CCCCC2)cc1	-1.08

SMILES	cytotoxicity at 10 µM [%]
Cc1cc(NCC2CCCO2)cc(=O)n1C (configuration not stated)	-8.19
O=C1NC(=O)c2c3c(nc(O)c21)CCCC3	-4.69
Cc1nc(CN2CCCC(NCc3nc4ccccc4s3)C2)no1 (configuration not stated)	-0.84
CC(C)c1noc(CN2CCCC2c2noc(C(C)C)n2)n1 (configuration not stated)	-5.89
CCN(Cc1nc2c(cnn2C)c(=O)[nH]1)Cc1ccco1	-2.8
CNC(=O)CCNC(=O)CCc1c(C)nc2cc(O)nn2c1C	-2.7
CC(=O)N1CCCC1C(=O)NCCOc1ccc(C(C)C)cc1 (configuration not stated)	-5.26
O=C(c1ccc(N2CCCC2)nn1)N1CCCC(n2ccnc2)C1 (configuration not stated)	-16.2
CC1CN(CC(=O)NC2CCOCC2)CCN1Cc1nccn1C (configuration not stated)	-6.57
c1cncc(-c2noc(CNC3CCc4ncnn4C3)n2)c1 (configuration not stated)	-5.57
CC(=O)c1cccc(NC(=O)CCn2nc(-c3cccs3)oc2=O)c1	-4.47
N#Cc1ccc(S(=O)(=O)NC(=O)COc2ccc3c(c2)CCC3)cc1	-9.36
N#Cc1cn(C2CC2)c(=O)n(CC(O)c2ccccc2C(F)(F)F)c1=O (configuration not stated)	-4.22
CC(NC(=O)c1ccsc1)c1ccc2c(c1)NC(=O)CO2 (configuration not stated)	-11.7
Cc1nn(C)c(Cl)c1C1CCCN1CC(=O)NCc1ccco1 (configuration not stated)	1.48
CC(C)CN(CCc1ccccc1)Cc1nc2c(cnn2C)c(=O)[nH]1	-6.94
O=C(c1ccc(O)nc1)N1CCC(Nc2cccnn2)CC1	-8.83
CS(=O)(=O)NC1CCCN(C(=O)NCc2cccc(F)c2)C1 (configuration not stated)	-18.8
Cc1nc(CN(C)C2CCN(Cc3cccc4c3OCCO4)C2)no1 (configuration not stated)	-13.9
CCc1nccn1C1CCCN(C(=O)c2ccc3[nH]nnc3c2)C1 (configuration not stated)	7.15
CC1CCCN(CCNC(=O)c2ccn(-c3ccccc3)n2)C1 (configuration not stated)	-3.81
O=c1oc(-c2ccc(F)cc2)nn1CN1CCN(C2CCCC2)CC1	-1.78
Cc1cnn(C2CN(Cc3nc(C(C)(C)C)no3)C2)c1	-7.28

SMILES	cytotoxicity at 10 µM [%]
Cn1ncc2c(=O)[nH]c(CN(Cc3cccc(F)c3)C3CC3)nc21	-13.1
CCc1nc(C)c(C(=O)NCCNc2ncccn2)s1	-2.16
Cc1ccc(-c2cc(CNC(=O)N3CCC(CO)CC3)on2)cc1	-7.69
CC(C)n1ccnc1CN1CCCN(C(=O)c2cc(Cl)c[nH]2)CC1	-3.79
Cc1nc(CN2CCCC(NCCc3ccccc3Cl)C2)no1 (configuration not stated)	-11.8
Cc1cnn(C2CCCN(C(=O)c3cnc4ccccc4n3)C2)c1 (configuration not stated)	-10.7
O=C(NCCNc1ncccn1)N1CCSCC1	-8.26
CC(=O)N(C)c1nc(CN2CCOC(Cn3cc(C)cn3)C2)cs1 (configuration not stated)	-7
COCc1nc(C(=O)N2CCCCC2Cn2cc(C)cn2)cs1 (configuration not stated)	3.18
FC(F)CNc1cnc(C2CCNCC2)cn1	0.83
O[C@@]1(c2ccccn2)CC[C@H]2CN(Cc3ccccn3)C[C@H]21	-4.97
Cn1ccnc1CN1CCCC(Cc2ccnc3ccncc23)CC1 (configuration not stated)	-0.751
O=C(c1ccco1)N1C[C@H]2CCCN(Cc3ccc(F)cc3)[C@H]2C1	0.255
Cc1cc(NCCO)nc(N2CCC(Cc3ccccc3)CC2)c1C#N	4.35
Cc1cc(CN2CC[C@]3(C[C@@H](OCC(=O)N(C)C)CO3)C2)no1	-105
CC(C)N1CCO[C@H]2CN(Cc3cc[nH]n3)C[C@H]21	-108
CN1CCN(c2ncnc3c2CCN(S(=O)(=O)C2CC2)CC3)CC1	-112
CO[C@@H]1CCN(Cc2ccoc2)[C@H]1Cc1ccccc1	7.46
COCCN1Cc2nccn2CC(COCc2csc(C)n2)C1 (configuration not stated)	6.22
Fc1cnc(N2CCCC3(COCCN(c4nccs4)C3)C2)nc1 (configuration not stated)	1.43
